Source: ChEMBL document CHEMBL4613248, “Twelfth-Position Deuteration of Nevirapine Reduces 12-Hydroxy-Nevirapine Formation and Nevirapine-Induced Hepatocyte Death” (J Med Chem, 2020)

What was measured:
[1] = Drug metabolism in C57BL/6J mouse primary hepatocytes assessed as Cytochrome P450-mediated formation of 2-OHD3NVP at 10 uM incubated for 24 hrs by uHPLC-MS analysis; type: ADME, cell-based
Method in brief: (§1)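 Fresh hepatocytes from male C57BL/6J mice (8–13 weeks), adhered overnight, then 10 μM substrate or vehicle (0.1% DMSO) for 24 h. Medium extracted with acetonitrile (50% final), dried, reconstituted in methanol; uHPLC-Orbitrap targeted SIM plus PRM (monooxygenated metabolites) or high-resolution ions (O-glucuronides, 459.1510/462.1700 ±5 ppm); four experimental replicates.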

[2] = Drug metabolism in C57BL/6J mouse primary hepatocytes assessed as O-GlucNVP metabolite formation at 10 uM incubated for 24 hrs by uHPLC-MS analysis; type: ADME, cell-based, Hepatocyte; method in brief: as §1
[3] = Drug metabolism in human primary hepatocytes assessed as O-GlucNVP metabolite formation at 10 uM incubated for 24 hrs by uHPLC-MS analysis; type: ADME, cell-based, Hepatocyte
Method in brief: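 Cryoplateable pooled human hepatocytes (10 mixed-sex donors per pool, three lots), adhered overnight, then 10 μM substrate or vehicle (0.1% DMSO) for 24 or 48 h in InVitroGRO CP medium. Medium extracted with 50% acetonitrile, dried, reconstituted in methanol; uHPLC-Orbitrap MS/MS for monooxygenated metabolites, high-resolution MS for O-glucuronide.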

Cytochrome P450 2C9 = Cytochrome P450 2C9 (Homo sapiens, UniProt P11712); test: Drug metabolism assessed as human CYP2C9-mediated formation of 12-OHNVP at 10 uM pre-incubated for 30 mins followed by addition of NADPH regenerating reagents by uHPLC-MS analysis; type: ADME; conditions: recombinant enzyme
Method in brief: (§2)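 Insect-cell microsomes with single cDNA-expressed human P450 (100 nM) in 0.1 M potassium phosphate; 10 μM substrate prewarmed 5 min at 37 °C with NADPH-regenerating system, reaction started by adding microsomes; 30 min at 37 °C, 0.1% DMSO. Stopped, dried, reconstituted in methanol; triple-quadrupole SRM (12-OH 283.1→223.0, 2-OH 283.1→160.9, 3-OH 283.1→241.9), peak height; three replicates, mean ± SD.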

Cytochrome P450 2C19 = Cytochrome P450 2C19 (Homo sapiens, UniProt P33261); test: Drug metabolism assessed as human CYP2C19-mediated formation of 12-OHNVP at 10 uM pre-incubated for 30 mins followed by addition of NADPH regenerating reagents by uHPLC-MS analysis; type: ADME; conditions: recombinant enzyme; method in brief: as §2
Cytochrome P450 [4] = test: Drug metabolism in human liver microsomes assessed as Cytochrome P450-mediated formation of 12-OHNVP at 10 uM […] in presence of CYP2C19 inhibitor (+)-N-3-benzyl-nirvanol and NADPH regenerating reagents by uHPLC-MS analysis; type: ADME
Cytochrome P450 [5] = test: Drug metabolism in human liver microsomes assessed as Cytochrome P450-mediated formation of 3-OHNVP formation at 5 to 400 uM in presence of NADPH regenerating reagents by uHPLC-MS/MS analysis; type: ADME
Method in brief: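 Pooled human liver microsomes (2.5 mg/mL) with NADPH-regenerating system, substrate 5–400 μM, 30 min at 37 °C, 0.1% DMSO (0.2% at 400 μM); 2- and 3-OH metabolites by uHPLC-MS/MS Orbitrap; three replicates, mean ± SD.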

Hepatocyte [6] = test: Induction of change in Fam120A protein expression in C57BL/6J mouse primary hepatocytes at 400 uM incubated for 8 hrs by relative-quantitation label-free proteomics analysis relative to NVP; type: cell-based
Method in brief: (§3)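 Fresh primary hepatocytes from male C57BL/6J mice aged 8–13 weeks, adhered overnight, then given fresh medium containing compound (400 μM), NVP (400 μM) or vehicle (0.2% DMSO) for 8 h. Lysate reduced (DTT) and alkylated (iodoacetamide), acetone-precipitated and digested with trypsin. Label-free Top10 nanoLC-MS with precursor ion area quantitation; unpaired t test P values, Cohen's d effect size.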

Hepatocyte [7] = test: Induction of change in Manf protein expression in C57BL/6J mouse primary hepatocytes at 400 uM incubated for 8 hrs by relative-quantitation label-free proteomics analysis relative to NVP; type: cell-based; method in brief: as §3
Hepatocyte [8] = test: Induction of change in Gapdh protein expression in C57BL/6J mouse primary hepatocytes at 400 uM incubated for 8 hrs by relative-quantitation label-free proteomics analysis relative to NVP; type: cell-based; method in brief: as §3
Hepatocyte [9] = test: Induction of change in Actb protein expression in C57BL/6J mouse primary hepatocytes at 400 uM incubated for 8 hrs by relative-quantitation label-free proteomics analysis relative to NVP; type: cell-based; method in brief: as §3
Hepatocyte [10] = test: Induction of change in Tf protein expression in C57BL/6J mouse primary hepatocytes at 400 uM incubated for 8 hrs by relative-quantitation label-free proteomics analysis relative to NVP; type: cell-based; method in brief: as §3
Hepatocyte [11] = test: Induction of change in Slc22a28 protein expression in C57BL/6J mouse primary hepatocytes at 400 uM incubated for 8 hrs by relative-quantitation label-free proteomics analysis relative to NVP; type: cell-based; method in brief: as §3
Hepatocyte [12] = test: Induction of change in Mrpl1 protein expression in C57BL/6J mouse primary hepatocytes at 400 uM incubated for 8 hrs by relative-quantitation label-free proteomics analysis relative to NVP; type: cell-based; method in brief: as §3
Hepatocyte [13] = test: Induction of change in CARS2 protein expression in human primary hepatocytes at 10 uM incubated for 48 hrs by relative-quantitation label-free proteomics analysis relative to NVP; type: cell-based
Method in brief: as §3, with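 “Cryoplateable pooled human” for “Fresh primary”, “(10 mixed-sex donors per pool; three pools),” for “from male C57BL/6J mice aged 8–13 weeks,”, “(10” for “(400”, “(0.1%” for “(0.2%”, “48” for “8”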

Hepatocyte [14] = test: Induction of change in DERA protein expression in human primary hepatocytes at 10 uM incubated for 48 hrs by relative-quantitation label-free proteomics analysis relative to NVP; type: cell-based
Method in brief: as §3, with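 “Cryoplateable pooled human” for “Fresh primary”, “(10 mixed-sex donors per pool; three pools),” for “from male C57BL/6J mice aged 8–13 weeks,”, “(10” for “(400”, “(0.1%” for “(0.2%”, “48” for “8”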

Hepatocyte [15] = test: Induction of change in ACSF3 protein expression in human primary hepatocytes at 10 uM incubated for 48 hrs by relative-quantitation label-free proteomics analysis relative to NVP; type: cell-based
Method in brief: as §3, with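 “Cryoplateable pooled human” for “Fresh primary”, “(10 mixed-sex donors per pool; three pools),” for “from male C57BL/6J mice aged 8–13 weeks,”, “(10” for “(400”, “(0.1%” for “(0.2%”, “48” for “8”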

Hepatocyte [16] = test: Induction of change in NOL6 protein expression in human primary hepatocytes at 10 uM incubated for 48 hrs by relative-quantitation label-free proteomics analysis relative to NVP; type: cell-based
Method in brief: as §3, with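 “Cryoplateable pooled human” for “Fresh primary”, “(10 mixed-sex donors per pool; three pools),” for “from male C57BL/6J mice aged 8–13 weeks,”, “(10” for “(400”, “(0.1%” for “(0.2%”, “48” for “8”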

Hepatocyte [17] = test: Induction of change in ALAD protein expression in human primary hepatocytes at 10 uM incubated for 48 hrs by relative-quantitation label-free proteomics analysis relative to NVP; type: cell-based
Method in brief: as §3, with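 “Cryoplateable pooled human” for “Fresh primary”, “(10 mixed-sex donors per pool; three pools),” for “from male C57BL/6J mice aged 8–13 weeks,”, “(10” for “(400”, “(0.1%” for “(0.2%”, “48” for “8”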

Hepatocyte [18] = test: Induction of change in CCAR2 protein expression in human primary hepatocytes at 10 uM incubated for 48 hrs by relative-quantitation label-free proteomics analysis relative to NVP; type: cell-based
Method in brief: as §3, with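 “Cryoplateable pooled human” for “Fresh primary”, “(10 mixed-sex donors per pool; three pools),” for “from male C57BL/6J mice aged 8–13 weeks,”, “(10” for “(400”, “(0.1%” for “(0.2%”, “48” for “8”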

Hepatocyte [19] = test: Induction of change in MSRA protein expression in human primary hepatocytes at 10 uM incubated for 48 hrs by relative-quantitation label-free proteomics analysis relative to NVP; type: cell-based
Method in brief: as §3, with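 “Cryoplateable pooled human” for “Fresh primary”, “(10 mixed-sex donors per pool; three pools),” for “from male C57BL/6J mice aged 8–13 weeks,”, “(10” for “(400”, “(0.1%” for “(0.2%”, “48” for “8”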

Hepatocyte [20] = test: Induction of change in PTP4A1 protein expression in human primary hepatocytes at 10 uM incubated for 48 hrs by relative-quantitation label-free proteomics analysis relative to NVP; type: cell-based
Method in brief: as §3, with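 “Cryoplateable pooled human” for “Fresh primary”, “(10 mixed-sex donors per pool; three pools),” for “from male C57BL/6J mice aged 8–13 weeks,”, “(10” for “(400”, “(0.1%” for “(0.2%”, “48” for “8”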

Hepatocyte [21] = test: Induction of change in AKAP2 protein expression in human primary hepatocytes at 10 uM incubated for 48 hrs by relative-quantitation label-free proteomics analysis relative to NVP; type: cell-based
Method in brief: as §3, with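 “Cryoplateable pooled human” for “Fresh primary”, “(10 mixed-sex donors per pool; three pools),” for “from male C57BL/6J mice aged 8–13 weeks,”, “(10” for “(400”, “(0.1%” for “(0.2%”, “48” for “8”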

Chain of Cytochrome P450 2C19 (P33261 whole entry): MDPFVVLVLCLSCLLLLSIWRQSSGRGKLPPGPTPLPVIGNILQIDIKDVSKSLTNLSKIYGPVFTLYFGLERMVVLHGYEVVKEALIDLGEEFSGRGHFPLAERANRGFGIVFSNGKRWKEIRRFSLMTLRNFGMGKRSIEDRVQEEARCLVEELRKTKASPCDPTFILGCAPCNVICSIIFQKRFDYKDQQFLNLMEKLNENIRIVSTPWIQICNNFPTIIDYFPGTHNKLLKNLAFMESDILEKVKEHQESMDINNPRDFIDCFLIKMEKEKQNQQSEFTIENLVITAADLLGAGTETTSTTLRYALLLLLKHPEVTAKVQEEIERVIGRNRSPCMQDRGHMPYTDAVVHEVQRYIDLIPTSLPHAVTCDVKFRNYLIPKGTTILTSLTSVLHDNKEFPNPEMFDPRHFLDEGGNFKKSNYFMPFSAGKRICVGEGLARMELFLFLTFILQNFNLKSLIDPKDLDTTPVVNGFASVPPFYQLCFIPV
Chain of Cytochrome P450 2C9 (P11712 whole entry): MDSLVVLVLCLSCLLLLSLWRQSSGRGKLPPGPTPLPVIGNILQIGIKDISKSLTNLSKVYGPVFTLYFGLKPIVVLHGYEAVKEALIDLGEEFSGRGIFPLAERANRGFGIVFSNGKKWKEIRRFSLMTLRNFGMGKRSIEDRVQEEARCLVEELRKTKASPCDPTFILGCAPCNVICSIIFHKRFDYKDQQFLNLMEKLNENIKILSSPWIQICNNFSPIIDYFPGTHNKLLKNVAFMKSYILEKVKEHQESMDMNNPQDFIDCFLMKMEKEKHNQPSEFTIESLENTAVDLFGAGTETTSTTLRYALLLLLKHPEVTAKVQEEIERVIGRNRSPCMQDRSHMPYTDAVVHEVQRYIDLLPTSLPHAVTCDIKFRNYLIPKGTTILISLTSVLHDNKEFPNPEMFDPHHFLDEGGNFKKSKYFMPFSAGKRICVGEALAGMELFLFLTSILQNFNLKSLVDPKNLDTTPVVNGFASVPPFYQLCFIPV

[2H]C([2H])([2H])c1ccnc2c1NC(=O)c1cccnc1N2C1CC1
Drug metabolism [1]: Metabolite_Detected | Drug metabolism [2]: Metabolite_Detected | Drug metabolism [3]: Metabolite_Detected | Drug metabolism (Cytochrome P450 2C9): Metabolite_Detected | Drug metabolism (Cytochrome P450 2C19): Metabolite_Detected | Drug metabolism (Cytochrome P450 [4]): Metabolite_Detected | Drug metabolism (Cytochrome P450 [5]): Metabolite_Detected | fold change (FC) (Hepatocyte [6]): 2.06 | fold change (FC) (Hepatocyte [7]): 1.3 | fold change (FC) (Hepatocyte [8]): 1.4 | fold change (FC) (Hepatocyte [9]): 1.05 | fold change (FC) (Hepatocyte [10]): -1.52 | fold change (FC) (Hepatocyte [11]): -1.66 | fold change (FC) (Hepatocyte [12]): -1.87 | fold change (FC) (Hepatocyte [13]): 1.85 | fold change (FC) (Hepatocyte [14]): -1.63 | fold change (FC) (Hepatocyte [15]): -1.63 | fold change (FC) (Hepatocyte [16]): -1.85 | fold change (FC) (Hepatocyte [17]): -1.86 | fold change (FC) (Hepatocyte [18]): -2.05 | fold change (FC) (Hepatocyte [19]): -2.05 | fold change (FC) (Hepatocyte [20]): -2.42 | fold change (FC) (Hepatocyte [21]): -2.67
